VIM-2 inh: inhibitors of Pseudomonas aeruginosa VIM-2 metallo-beta-lactamase; purified VIM-2, nitrocefin hydrolysis, epi-absorbance fluorescence; inhibition, % at 5.6 µM; hit rate 0.89% among 290,000; AID 1527;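 active = inhibition above the mean of all tested compounds plus 3 SD, cutoff set per screening run, cut at about 7.5% in these data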;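 also: red hydrolysis product quenches plate fluorescence so inhibitors raise well fluorescence; 0% = enzyme with DMSO and 100% = DMSO without enzyme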
IMP-1 inhibitor: inhibitors of Pseudomonas aeruginosa IMP-1 metallo-beta-lactamase | purified IMP-1, nitrocefin hydrolysis, epi-absorbance fluorescence | inhibition, % at 5.6 µM | hit rate 0.45% among 290,000 | AID 1556;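 active = inhibition above the mean plus 3 SD of all compounds in the same screening run, cut at about 4.5% in these data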;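 also: 0% = IMP-1 with DMSO and 100% = DMSO wells lacking enzyme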
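system = purified recombinant IMP-1 beta-lactamase | amount = 0.2 nM IMP-1, as dispensed | medium = HEPES buffer pH 7.1 with ZnSO4 and Brij 35 | times = 25 °C, 15 min preincubation, 25 min reaction | detection = plate fluorescence quenching by hydrolysis product, ex 480/em 530 nm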
MEKK2mut PB1 HTS: signal of MEK5 binding to mutant human MEKK2 PB1 domain; bead flow cytometry, Alexa488-MEK5 binding to MEKK2 mutant; percent response, % at 10 µM; hit rate 0.35% among 290,000; AID 1530; in the data active = percent response above about 24%, passing the limit was not always enough
MEKK3 PB1 HTS: modulators (inhibitors or enhancers) of MEK5 binding to human MEKK3 PB1 domain | binding response (% of control), % at 10 µM | Q99759 | bead-based flow cytometry, Alexa488-MEK5 binding to MEKK3; actives lie on both sides; 0 = blocked by unlabeled MEK5, 100 = vehicle | hit rate 1.4% among 290,000;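 active = binding response more than 3 SD above or below the average of its plate-row segment, actives on both sides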;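 also: Alexa488 bead fluorescence after subtracting the streptavidin-only scavenger bead signal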
Target sequence (Q99759 whole entry, looked up, the tested form may be a part): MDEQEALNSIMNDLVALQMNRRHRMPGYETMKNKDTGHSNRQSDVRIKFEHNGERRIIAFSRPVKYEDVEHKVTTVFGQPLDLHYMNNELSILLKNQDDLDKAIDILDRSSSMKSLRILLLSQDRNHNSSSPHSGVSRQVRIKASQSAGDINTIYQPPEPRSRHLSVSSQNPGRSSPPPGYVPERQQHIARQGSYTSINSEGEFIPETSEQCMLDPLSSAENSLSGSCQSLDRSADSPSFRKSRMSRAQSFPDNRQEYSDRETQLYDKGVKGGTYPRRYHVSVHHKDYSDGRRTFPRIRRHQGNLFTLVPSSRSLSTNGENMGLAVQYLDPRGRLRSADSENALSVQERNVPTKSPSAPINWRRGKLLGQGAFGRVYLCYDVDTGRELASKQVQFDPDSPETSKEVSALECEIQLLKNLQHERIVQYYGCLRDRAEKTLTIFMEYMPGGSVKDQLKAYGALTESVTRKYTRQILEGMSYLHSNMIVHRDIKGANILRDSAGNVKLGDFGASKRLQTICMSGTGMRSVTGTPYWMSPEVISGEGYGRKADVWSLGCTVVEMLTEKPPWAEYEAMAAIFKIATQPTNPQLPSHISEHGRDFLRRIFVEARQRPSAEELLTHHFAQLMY
MEKK2 WT-MEK5: raises or lowers MEK5 binding to wildtype human MEKK2 PB1 domain | Q9Y2U5 | bead flow cytometry, Alexa488-MEK5 binding to MEKK2 WT; actives lie on both sides | hit rate 1.1% among 290,000 | binding response (% of control), % at 10 µM; in the data active = binding response below about 67% or above about 130%
MEKK2wt confirm: raises or lowers MEK5 binding to wildtype human MEKK2, retest | AID 1892 | bead flow cytometry, Alexa488-MEK5 binding to MEKK2 WT; actives lie on both sides | binding response (% of control), % at 10 µM | hit rate 2.4% among 5,900 | shares compounds with MEKK3 PB1 HTS; in the data active = binding response below about 16% or above about 210%; inactive = in between
MEKK2mut confirm: signal of MEK5 binding to mutant human MEKK2, retest | shares compounds with MEKK3 PB1 HTS | bead flow cytometry, Alexa488-MEK5 binding to MEKK2 mutant | percent response, % at 10 µM | hit rate 2% among 5,900; in the data active = percent response mostly above about 71%, no sharp cut-off; inactive = mostly below about 38%;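 also: higher means compound restores mutant binding toward wildtype level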
MEKK3 confirm: MEKK3-MEK5 PB1 inhibition, single concentration confirmation | bead flow cytometry, Alexa488-MEK5 binding to MEKK3; hits give low values | AID 1894 | hit rate 1.8% among 5,900 | binding response (% of control), % at 10 µM | shares compounds with MEKK3 PB1 HTS;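 active = binding response below 72% of control, or above a set upper limit, though filed actives all read lower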;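 also: 100% = DMSO only wells and 0% = binding blocked by excess unlabeled MEK5; lower values mean stronger disruption of MEK5 binding to MEKK3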
Active calls of the source: *; · = not tested or not shown; [ ] = remark or other dose. A selection: hits, their analogues and other compounds. The true share with any hit is near 3.4%.

SMILES	VIM-2 inh	IMP-1 inhibitor	MEKK2mut PB1 HTS	MEKK3 PB1 HTS	MEKK2 WT-MEK5	MEKK2wt confirm	MEKK2mut confirm	MEKK3 confirm
CC(=O)OCC1OC(OCc2cn(C[C@H]3CC[C@@H]([C@@H]4CC[C@H](Cn5cc(COC6OC(COC(C)=O)C(OC(C)=O)C(OC(C)=O)C6OC(C)=O)nn5)O4)O3)nn2)C(OC(C)=O)C(OC(C)=O)C1OC(C)=O (some centres not stated)	-3	-2	5	102	110	·	·	·
CCc1ccc(Nc2n[n+](-c3ccccc3)c(-c3ccc(SC)cc3)s2)cc1	-3	0	35*	108	195*	180	53	108
CCCCNS(=O)(=O)c1ccc2nc(SCC(N)=O)[nH]c2c1	-2	-3	2	98	101	·	·	·
CS(=O)(=O)N1CCc2cc(C(=O)N3CCCC3)ccc21	-4	-1	1	132*	119	97	-4	104
COc1ccc2cc1Oc1ccc(cc1)CC1c3c(cc(OC)c4c3Oc3cc5c(cc3O4)CCNC5C2)CCN1C (configuration not stated)	6	4.6*	30*	75	186*	174	50	107
COC/C=C/C1=CC2=CC(=O)C(C)(OC(=O)c3cnc4ccccc4n3)C(=O)C2=CN1CC(C)C (configuration not stated)	·	·	-2	80*[inhibitor]	85	101	3	101
C=CCn1cc(CN2CCC(C(=O)Nc3ccc(Oc4cccnc4)cc3)CC2)c(C)n1	-1	-2	4	104	108	·	·	·
Cc1cc(OCc2cc(C(=O)N(C)CC3CCOCC3)no2)cc(C)c1Cl	0	0	-12	94	95	·	·	·
CCC(=O)N(Cc1ccco1)Cc1cc2cc3c(cc2[nH]c1=O)OCO3	1	-2	-3	99	98	·	·	·
CC(=O)Oc1ccc(C(=O)Cc2ccc3ccccc3n2)c(O)c1C	-2	-3	7	135*	105	110	3	108
Cc1oc(-c2ccccc2)cc1C(=O)NCc1ccncc1	-3	-4	13	102	56*[inhibitor]	104	-4	99
CCCCC(=O)Nc1ccccc1Oc1ccccc1	-2	-1	-7	99	99	·	·	·
COc1ccc2ccccc2c1/C=N/O	-3	-3	6	133*	121	98	1	101
OC(CNCCC(c1ccccc1)c1ccccc1)COc1ccccc1 (configuration not stated)	-1	-1	142*	109	313*	115	5	105
CCOC(=O)N1CCC(Nc2nc3ccccc3n3cnnc23)CC1	-3	-2	-43	0.0*[inhibitor]	0.0*[inhibitor]	97	-4	99
O=C(O)CC1SC(=Nc2cccc(C(F)(F)F)c2)NC1=O (configuration not stated)	-3	-3	15	124*	133	91	-7	82
COc1ccc2nc(N3C(=O)CC(Cc4ccc(C)cc4)C3=O)sc2c1 (configuration not stated)	-1	-4	-1	101	97	·	·	·
CC(C)=CCSc1nnc(CCNC(=O)OC(C)(C)C)o1	-3	-4	-6	89	87	·	·	·
OCC1(Cc2cccc(Cl)c2)CCCN(Cc2cnn(-c3ccccc3)c2)C1 (configuration not stated)	0	-1	24	94	140*	130	20	103
COCCNC(=S)Nc1ccccn1	-1	-2	-5	92	89	·	·	·
COc1cc(CNCCO)cc(Cl)c1OCc1ccc(Cl)cc1Cl	1	-2	25	106	161*	160	27	108
O=C(N/C(=C\c1ccc([N+](=O)[O-])cc1)C(=O)N1CCOCC1)c1ccco1	-1	-2	-1	101	99	·	·	·
O=C1CCC([N+](=O)[O-])C(c2ccc(Br)cc2)N1 (configuration not stated)	-2	-2	1	133*	105	95	-6	101
O=C1N=c2ccccc2=C1c1[nH]c(=S)[nH]c1O	2	-1	2	66*[inhibitor]	106	110	9	103
CC(C)c1ccccc1-n1c(SCC(=O)N2CCc3ccccc3C2)nc2ccccc2c1=O	1	-1	0	155*	103	92	-8	98
SMILES	VIM-2 inh	IMP-1 inhibitor	MEKK2mut PB1 HTS	MEKK3 PB1 HTS	MEKK2 WT-MEK5	MEKK2wt confirm	MEKK2mut confirm	MEKK3 confirm
O=c1c2c3c(sc2nc2n1CCCCC2)CCCCC3	-2	1	2	102	97	·	·	·
CC(OC(=O)c1cccs1)C(=O)NCc1ccccc1 (configuration not stated)	-1	-1	9	131*	121	97	-3	101
Cc1ccc(NC(=O)c2snc3ccc(Cl)cc23)cc1C	-2	-1	-1	131*	102	100	-3	98
COc1cccc2sc(N(CCN(C)C)C(=O)c3ccc4c(c3)CCCC4)nc12	-1	0	16	104	130	·	·	·
COc1ccc(C(CNC(=O)COc2ccccc2OC)N(C)C)cc1OC (configuration not stated)	-2	2	1	104	96	·	·	·
CCC1CCCCN1S(=O)(=O)c1ccc(C(=O)N(CCCN(C)C)c2nc3cc4c(cc3s2)OCO4)cc1 (configuration not stated)	3	0	24*	109	156*	144	31	106
COc1ccc(OCCNc2cc(N3CCCCC3)ccc2[N+](=O)[O-])cc1	-1	-2	·	·	·	·	·	·
O=C(Nc1nc2ccc(S(=O)(=O)N3CCCC3)cc2s1)c1ccco1	2	-3	0	105	103	·	·	·
CN1CCc2c(sc(NC(=O)c3ccc4ccccc4c3)c2C(N)=O)C1	1	2	19	106	135*	151	23	108
CN(C)CCCN(C(=O)c1ccc2c(c1)CCCC2)c1nc2ccc(Cl)cc2s1	-3	-2	78*	107	196*	221*	62	107
O=c1c2[nH]c3ccccc3c2ncn1CCCn1ccnc1	0	-3	-4	102	99	·	·	·
O=C(O)c1ccc(N2CC3CC(C2)c2cccc(=O)n2C3)c(NC(=S)Nc2ccc(Cl)cc2Cl)c1 (configuration not stated)	-3	-1	-30	65*[inhibitor]	17*[inhibitor]	91	-7	95
CC1=C(C(N)=O)C(c2ccc(Br)cc2)n2nc(CCCO)nc2N1 (configuration not stated)	-1	0	-11	72	44*[inhibitor]	107	4	103
COC(=O)/C=c1/sc2nc3ccccc3n2c1=O	0	-4	-15	80*[inhibitor]	81	98	-4	98
CC(C)(C)c1nc2ccc([N+](=O)[O-])cc2[nH]1	-4	-3	8	108	109	·	·	·
